From ChEMBL document CHEMBL3352518, “Synthesis and biological evaluation of pyridinone analogues as novel potent HIV-1 NNRTIs” (Bioorg Med Chem, 2015)
pEC50, pIC50: −log10 of the molar value.

Experiments:
[1] = target: Human immunodeficiency virus type 1 reverse transcriptase (Human immunodeficiency virus 1, UniProt Q72547); assay: Inhibition of HIV-1 recombinant reverse transcriptase after 1 hr by streptavidinalkaline phosphatase reporter system
In short: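 Highly purified recombinant HIV-1 RT with a poly(rA)/oligo(dT)15 homopolymer template. SA-ALP was added, then PNPP (1 mg/mL, pH 9.5) for 30 min at 37 °C, stopped with NaOH. IC50 is the mean of three experiments.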

[2] = system: Human immunodeficiency virus 1; assay: Antiviral activity against wild-type HIV-1 SF33 infected in human TZM-bl cells after 7 days by ELISA; format: functional, organism-based; details: Human immunodeficiency virus 1, SF33, TZM-bl, 168 h
In short: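 TZM-bl cells (4 × 10⁴/well) were infected with 200 TCID₅₀ of HIV-1 SF33 for 2 h at 37 °C. Serially diluted compounds were then added and incubation continued 7 days at 37 °C. p24 was measured by ELISA.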

[3] = Cytotoxicity against human TZM-bl cells after 3 days by XTT assay; format: cell-based
[4] = Selectivity index, ratio of CC50 for human TZM-bl cells to EC50 for wild-type HIV-1 SF33; format: toxicity, cell-based; details: read-out: Ratio CC50/EC50
In short: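 SI is calculated as CC50 in TZM-bl cells divided by EC50 against HIV-1 SF33 infection.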

SMILES	pIC50 [1]	pEC50 [2]	CC50 at 72 h [3] [µM]	selectivity ratio [4]
CC1CCCCC1Nc1cc(CCc2ccccc2)[nH]c(=O)c1I (stereo unspecified)	6.38	5.57	50.2	18.5
CC(C)c1c(Sc2ccccc2)cc(CCc2ccccc2)[nH]c1=O	7.03	6.87	136	998
O=c1[nH]c(CCc2ccccc2)cc(NC2CCCC2)c1I	4.62			
O=c1[nH]c(CCc2ccccc2)cc(NC2CCCCC2)c1I	4.82			
O=c1[nH]c(CCc2ccccc2)cc(NC2CCCCC2)c1Br	4.40			
O=c1[nH]c(CCc2ccccc2)cc(Nc2ccccc2)c1Br	4.95			
CC(C)c1c(Oc2ccccc2)cc(CCc2ccccc2)[nH]c1=O	7.05	7.25	195	3470
CN(C)c1c(Sc2ccccc2)cc(CCc2ccccc2)[nH]c1=O	4.82			
Cc1ccc(Sc2cc(CCc3ccccc3)[nH]c(=O)c2I)cc1	4.92			
O=c1[nH]c(CCc2ccccc2)cc(Sc2ccccc2)c1I	4.69			
O=c1[nH]c(CCc2ccccc2)cc(Nc2ccccc2)c1I	5.09			
O=c1[nH]c(CCc2ccccc2)cc(NC2CCCC2)c1Br	4.36			
Cc1ccc(Sc2cc(CCc3ccccc3)[nH]c(=O)c2Br)cc1	4.77			
O=c1[nH]c(CCc2ccccc2)cc(Oc2ccccc2)c1I	6.54	6.82	181	1200
CC1CCCCC1Nc1cc(CCc2ccccc2)[nH]c(=O)c1Br (stereo unspecified)	6.17	4.86	131	9.6
O=c1[nH]c(CCc2ccccc2)cc(Sc2ccccc2)c1Br	4.24			
